Measurements of several laboratories.
Lines come from different studies, so protocols differ.
Cell line: HepG2
Read-out: cell growth or viability

For `COc1cccc2c1C(=O)c1c(O)c3c(c(O)c1C2=O)C[C@@](O)(C(=O)CO)C[C@@H]3O[C@H]1C[C@H](N)[C@H](O)[C@H](C)O1`, the IC50 was 0.355 µM (MTT; 72 h).
`COc1cccc2c1C(=O)c1c(O)c3c(c(O)c1C2=O)C[C@@](O)(C(=O)CO)C[C@@H]3O[C@H]1C[C@H](N)[C@H](O)[C@H](C)O1` has an IC50 of 4.5 µM (MTT; 24 h).
`CCOc1nc(-c2cccc(O)c2)cc(-c2cc3ccccc3nc2N2CCOCC2)c1C#N` gave an IC50 of 0.132 µM (MTT; 72 h).
`CN(C)c1cc(NC(=O)Cc2ccncn2)c(O)c2c1C[C@H]1C[C@H]3[C@H](N(C)C)C(O)=C(C(N)=O)C(=O)[C@@]3(O)C(O)=C1C2=O` has an IC50 of over 200 µg/mL (ATP luminescence; 72 h).
With `COc1ccc2nc(N3CCOCC3)c(-c3cc(-c4cccc(O)c4)nc4[nH]nc(N)c34)cc2c1` the IC50 was 0.087 µM (MTT; 72 h).
`Cc1ccc(-c2cc(-c3ccc(Cl)c(F)c3)c3c(=O)n(C)c(=O)n(C)c3n2)cc1` has an IC50 of 38.8 µM (MTT; 48 h).
`CN(C)c1cc(NC(=O)c2ccccc2)c(O)c2c1C[C@H]1C[C@H]3[C@H](N(C)C)C(O)=C(C(N)=O)C(=O)[C@@]3(O)C(O)=C1C2=O` gave an IC50 of 21.3 µg/mL (ATP luminescence; 72 h).
With `COc1nc(NCc2cn(-c3ccc(C(=O)Nc4ccc(C(F)(F)F)cc4)cc3)nn2)nc(OC)n1` the IC50 was 0.0651 µM (MTT; 72 h).
The IC50 of `COc1ccc(-c2cc(-c3cc(OC)ccc3OC)c3c(=O)n(C)c(=O)n(C)c3n2)cc1` is reported as 16.4 µM (MTT; 48 h).
`COc1ccc2[nH]c(C(=O)Nc3nc(CC(=O)O)cs3)cc2c1` has an IC50 of 59.8 µM (MTT; 24 h).
With `COc1ccc(C2CC(c3ccc(Nc4nnc(-c5ccc(Cl)cc5)c5ccccc45)cc3)=NN2)cc1` (centres unmarked) the IC50 was 0.19 µM (MTT; 72 h).
`Cc1ccc(-c2cc(-c3ccc(Cl)cc3)c3c(=O)[nH]c(=O)[nH]c3n2)cc1` has an IC50 of 8.46 µM (MTT; 48 h).
The IC50 of `CN(C)c1cc(NC(=O)CCc2cccnc2)c(O)c2c1C[C@H]1C[C@H]3[C@H](N(C)C)C(O)=C(C(N)=O)C(=O)[C@@]3(O)C(O)=C1C2=O` is reported as over 200 µg/mL (ATP luminescence; 72 h).
`COc1ccc2[nH]c(C(=O)Nc3nc(CC(=O)NO)cs3)cc2c1` gave an IC50 of 13.3 µM (MTT; 24 h).
`Cc1ccc(-c2cc(-c3ccc(N(C)C)cc3)c3c(=O)n(C)c(=O)n(C)c3n2)cc1` has an IC50 of 14.4 µM (MTT; 48 h).
With `CN(C)c1cc(NC(=O)Cc2ccccc2)c(O)c2c1C[C@H]1C[C@H]3[C@H](N(C)C)C(O)=C(C(N)=O)C(=O)[C@@]3(O)C(O)=C1C2=O` the IC50 was 63.7 µg/mL (ATP luminescence; 72 h).
`Nc1n[nH]c2nc(-c3cccc(O)c3)cc(-c3cc4cc(Cl)ccc4nc3N3CCOCC3)c12` gave an IC50 of 0.0907 µM (MTT; 72 h).
`CN(C)c1cc(NC(=O)Cc2ccncc2)c(O)c2c1C[C@H]1C[C@H]3[C@H](N(C)C)C(O)=C(C(N)=O)C(=O)[C@@]3(O)C(O)=C1C2=O` has an IC50 of over 200 µg/mL (ATP luminescence; 72 h).
`COc1ccc(-c2cc(-c3cc(OC)ccc3OC)c3c(=O)[nH]c(=O)[nH]c3n2)cc1` has an IC50 of 13.1 µM (MTT; 48 h).
For `CN(C)c1cc(NC(=O)Cc2cnccn2)c(O)c2c1C[C@H]1C[C@H]3[C@H](N(C)C)C(O)=C(C(N)=O)C(=O)[C@@]3(O)C(O)=C1C2=O`, the IC50 was over 200 µg/mL (ATP luminescence; 72 h).
With `COc1ccc(-c2cc(-c3c(OC)cccc3OC)c3c(=O)n(C)c(=O)n(C)c3n2)cc1` the IC50 was 10.5 µM (MTT; 48 h).
The IC50 of `CN(C)c1cc(NC(=O)Cc2cncnc2)c(O)c2c1C[C@H]1C[C@H]3[C@H](N(C)C)C(O)=C(C(N)=O)C(=O)[C@@]3(O)C(O)=C1C2=O` is reported as 84.8 µg/mL (ATP luminescence; 72 h).
With `COc1ccc(-c2cc(-c3ccccc3Cl)c3c(=O)[nH]c(=O)[nH]c3n2)cc1` the IC50 was 18.9 µM (MTT; 48 h).
